What was measured:
human UGT1A1 [1] = target: T1, human UGT1A1 (Homo sapiens, UniProt P22309); assay: Mutual glucuronidation inhibition; assay type: biochemical; conditions: for Ki: mixed-type inhibition; for type of inhibition of UGT1A1-mediated glucuronidation: best fit by R2 and AIC, Lineweaver-Burk plots; for decrease of apparent Vmax of glucuronidation versus control: substrate glucuronidation in presence of increasing 3,7,4′THF, up to 5 μM; for Vmax: n=3
T1 sequence (P22309 26-533): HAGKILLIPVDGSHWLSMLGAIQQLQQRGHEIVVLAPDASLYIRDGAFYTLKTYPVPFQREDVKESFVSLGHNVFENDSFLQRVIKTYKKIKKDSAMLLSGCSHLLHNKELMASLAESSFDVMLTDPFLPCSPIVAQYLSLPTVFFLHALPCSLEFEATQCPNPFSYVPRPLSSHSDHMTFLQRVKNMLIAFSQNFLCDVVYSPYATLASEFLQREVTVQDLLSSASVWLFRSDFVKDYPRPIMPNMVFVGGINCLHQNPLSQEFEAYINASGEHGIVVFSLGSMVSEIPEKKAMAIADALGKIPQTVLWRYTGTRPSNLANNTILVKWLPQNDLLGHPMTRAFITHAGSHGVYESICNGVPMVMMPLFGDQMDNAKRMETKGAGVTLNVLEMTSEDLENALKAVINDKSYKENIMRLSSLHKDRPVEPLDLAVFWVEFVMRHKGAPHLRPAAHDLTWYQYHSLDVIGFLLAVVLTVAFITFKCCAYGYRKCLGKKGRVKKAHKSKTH

human UGT1A1 [2] = target: T1, human UGT1A1; assay: Glucuronidation kinetics with expressed human UGT1A1 Supersomes; assay type: in vitro ADME
Summary of the method: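 Recombinant human UGT1A1 Supersomes (26.5~53.0 µg protein/mL final) with MgCl2 0.88 mM, saccharolactone 4.4 mM, alamethicin 0.022 mg/mL and UDPGA 3.5 mM (added last) in 50 mM potassium phosphate, pH 7.4. Test compound at 0–10 µM final. Incubated 37°C for 15~120 min, then stopped with acetonitrile/acetic acid. Glucuronide quantified by UPLC in triplicate. Rates were fitted to Michaelis-Menten, substrate-inhibition or Hill equations with 1/y weighting.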

[3] = Ki (inhibition of 3,7,4′THF-3-O-G formation), substrate 3,7,4′THF, 3-O-glucuronidation
[4] = Ki (inhibition of 3,7,4′THF-7-O-G formation), substrate 3,7,4′THF, 7-O-glucuronidation
[5] = glucuronide formation in presence of 3,7,4′THF 0.313 μM
[6] = glucuronide formation in presence of 3,7,4′THF 0.625 μM
[7] = glucuronide formation in presence of 3,7,4′THF 1.25 μM
[8] = glucuronide formation in presence of 3,7,4′THF 5 μM
[9] = glucuronide formation, 3,7,4′THF 0 μM (absence of inhibitor)

| Vmax (human UGT1A1 [1]; [5]) [nmol/mg/min] | Vmax (human UGT1A1 [1]; [6]) [nmol/mg/min] | Vmax (human UGT1A1 [1]; [7]) [nmol/mg/min] | Vmax (human UGT1A1 [1]; [8]) [nmol/mg/min] | Vmax (human UGT1A1 [1]; [9]) [nmol/mg/min] | Structure (SMILES) | Ki (human UGT1A1 [1]; [3]) [µM] | Ki (human UGT1A1 [1]; [4]) [µM] | type of inhibition of UGT1A1-mediated glucuronidation (human UGT1A1 [1]) | decrease of apparent Vmax of glucuronidation versus control (human UGT1A1 [1]) [times] | further results |
| --- | --- | --- | --- | --- | --- | --- | --- | --- | --- | --- |
| – | – | – | – | – | O=c1cc(-c2ccccc2)oc2cc(O)ccc12 [7HF, 7-hydroxyflavone] | 1.77 ± 0.72 | 4.33 ± 1.6 | mixed-type inhibitors | ≤ 2.4 | – |
| 0.63 ± 0.02 | 0.61 ± 0.02 | 0.58 ± 0.01 | 0.14 ± 0.01 | 0.68 ± 0.02 | O=C(O)[C@H]1O[C@@H](Oc2ccc(-c3cc(=O)c4ccccc4o3)cc2)[C@H](O)[C@@H](O)[C@@H]1O [4′HF-O-G, 4′HF-O-glucuronide] | – | – | – | – | – |
| – | – | – | – | – | O=C(O)[C@H]1O[C@@H](Oc2ccc(-c3oc4cc(O)ccc4c(=O)c3O)cc2)[C@H](O)[C@@H](O)[C@@H]1O [3,7,4′THF-4′-O-G, 3,7,4′THF-4′-O-glucuronide] | – | – | – | – | detection of glucuronide in UGT1A1 reaction mixtures (human UGT1A1 [2]; 3,7,4′THF incubated with human UGT1A1): not detected |
| – | – | – | – | – | O=c1c(O)c(-c2ccccc2)oc2ccccc12 [3HF, 3-Hydroxyflavone] | 4.14 ± 1.24 | 9.04 ± 2.72 | mixed-type inhibitors | ≤ 4.6 | – |
| 1.63 ± 0.07 | 1.67 ± 0.03 | 2.05 ± 0.13 | 0.44 ± 0.16 | 2.00 ± 0.05 | O=C(O)[C@H]1O[C@@H](Oc2c(-c3ccccc3)oc3ccccc3c2=O)[C@H](O)[C@@H](O)[C@@H]1O [3HF-O-G, 3HF-O-glucuronide] | – | – | – | – | – |
| – | – | – | – | – | O=c1c(O)c(-c2ccc(O)cc2)oc2cc(O)ccc12 [3,7,4′THF, 3,7,4′-trihydroxyflavone] | – | – | mixed-type inhibition | – | Ki (human UGT1A1 [1]; Ki (inhibition of glucuronidation of 3HF), substrate 3HF): 0.51 ± 0.15 µM; Ki (human UGT1A1 [1]; Ki (inhibition of glucuronidation of 7HF), substrate 7HF): 1.29 ± 0.33 µM; Ki of substrate inhibition (human UGT1A1 [2]; substrate inhibition pattern of 3,7,4′THF in the absence of three MHFs): approximately 1 μM |
| 1.27 ± 0.03 | 1.16 ± 0.03 | 0.99 ± 0.07 | 0.59 ± 0.07 | 1.40 ± 0.05 | O=C(O)[C@H]1O[C@@H](Oc2ccc3c(=O)cc(-c4ccccc4)oc3c2)[C@H](O)[C@@H](O)[C@@H]1O [7HF-O-G, 7HF-O-glucuronide] | – | – | – | – | – |
| – | – | – | – | – | O=c1cc(-c2ccc(O)cc2)oc2ccccc12 [4′HF, 4′-hydroxyflavone] | 3.66 ± 0.77 | 6.22 ± 1.74 | mixed-type inhibitors | ≤ 5.0 | – |

Reference: publication PMC3953455 (Molecular pharmaceutics, 2013)
